Measured values gathered from unrelated publications.
Each line is one published result; the experiments were not run side by side.
Target: Ephrin type-A receptor 2 (EPHA2, Homo sapiens, UniProt P29317)

| SMILES | assay | conditions | measurement | value |
| --- | --- | --- | --- | --- |
| COc1ncccc1-c1cnn2ccc(N3CCN(C(=O)OC(C)C)CC3)nc12 | binding, competition with immobilised ligand | 1 µM | remaining binding | 79% |
| N#CC1(c2ccccn2)CCN(Cc2cc(C(=O)O)c(=O)n3ccccc23)CC1 | cell-free assay, competition with immobilised ligand | 1 µM | remaining binding | 83% |
| Cc1nn(C)cc1-c1nc2c(N3CCN(Cc4ccc(Cl)cc4)CC3)c(Cl)cnc2[nH]1 | binding, competition with immobilised ligand | 1 µM | remaining binding | 100% |
| CC(C)(C)c1cc(C=C(C#N)C#N)cc(Br)c1O | enzyme activity, inhibitor | 0.5 µM | remaining activity | 105% |
| Cn1cc(-c2cccc(N3CCc4c(sc5c4CC(C)(C)C5)C3=O)c2CO)cc(Nc2ccncn2)c1=O | enzyme activity, inhibitor | 1 µM | inhibition | 16% |
| COc1cc(Nc2ncc(F)c(Nc3ccc4c(n3)NC(=O)C(C)(C)O4)n2)cc(OC)c1OC | binding, competition with immobilised ligand | 10 µM | inhibition | 90% |
| Cn1cncc1[C@@](O)(COc1ccc(C#N)cc1-c1ccc(OC(F)(F)F)cc1)c1ccc(C#N)cc1 | cell-free assay, competition with immobilised ligand | 1 µM | remaining binding | 89% |
| Nc1ncc(-c2nc(N3CCOCC3)nc(N3CCOCC3)n2)c(C(F)F)n1 | cell-free assay, competition with immobilised ligand | 10 µM | remaining binding | 94% |
| O=c1[nH]c2ccccc2n1C1CCN(Cc2ccc(-c3[nH]c4cc5ncnc5cc4nc3-c3ccccc3)cc2)CC1 | cell-free assay | 0.5 µM | remaining signal | 103% |
| Cn1cc(-c2cc(F)cc(N3CCn4c(cc5c4CCCC5)C3=O)c2CO)cc(Nc2ccc(N3CCN(C4COC4)CC3)cn2)c1=O | enzyme activity, inhibitor | 0.1 µM | inhibition | -1% |
